High-throughput results: PubChem, several laboratories
EBI2 antag = antagonists of human EBI2 receptor; 360,000 compounds, 0.81% hits; EBI2 beta-arrestin recruitment, luminescence, 7a,25-OHC stimulated; P32249; inhibition, % at 5 µM; AID 651636; in the data active = inhibition above about 38%;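 note: enzyme fragment complementation signal reports receptor beta-arrestin coupling in cells; 0% = agonist plus DMSO wells and 100% = wells without agonist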
CXCR6 block = CXCR6 (human) receptor inhibition; inhibition, % at 20 µM; CHO-K1 PathHunter CXCR6 beta-arrestin, luminescence; O00574; 360,000 compounds, 0.36% hits; in the data active = inhibition above about 34%, passing the limit was not always enough;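 note: antagonist mode with CXCL16 agonist at 10 nM final; 0% = 10 nM CXCL16 with DMSO and 100% = unstimulated wells without agonist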
APJ antagonist = antagonists of human APJ apelin receptor | P35414 | CHO-K1 APJ beta-arrestin complementation, luminescence | inhibition, % at 20 µM | 330,000 compounds, 0.32% hits | AID 2521;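 active = inhibition above about 40% at 20 µM, limit read from the data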;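 note: cells challenged with 10 nM apelin-13 agonist together with compound; plate controls were apelin-13 plus DMSO wells for no effect and DMSO wells lacking apelin-13 for full effect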
Target sequence (P35414 whole entry, looked up): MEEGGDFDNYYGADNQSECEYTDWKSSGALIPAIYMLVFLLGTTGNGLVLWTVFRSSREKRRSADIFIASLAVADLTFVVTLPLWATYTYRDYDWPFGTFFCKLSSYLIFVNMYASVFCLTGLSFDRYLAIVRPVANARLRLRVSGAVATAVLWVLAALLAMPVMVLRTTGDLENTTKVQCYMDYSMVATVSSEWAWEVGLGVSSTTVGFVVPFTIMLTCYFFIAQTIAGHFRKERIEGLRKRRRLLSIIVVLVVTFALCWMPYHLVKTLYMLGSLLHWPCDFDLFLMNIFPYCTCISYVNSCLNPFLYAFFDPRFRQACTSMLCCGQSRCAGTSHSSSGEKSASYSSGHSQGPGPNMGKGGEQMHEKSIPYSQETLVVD
APJ ag = activates the human apelin receptor APJ; CHO-K1 APJ PathHunter beta-arrestin, luminescence; 0% DMSO wells, 100% apelin; AID 2520; activation, % at 20 µM; P35414; 330,000 compounds, 0.11% hits;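 active = activation more than six SD over the plate average, tested at 20 µM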;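 note: 0% = DMSO alone and 100% = apelin-13 at 10 nM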
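system = engineered CHO-K1 APJ arrestin reporter cells | input = 1000 cells per well | timing = overnight seeding, 90 min compound at 25 °C, 1 h detection | measured by = enzyme-fragment complementation luminescence | read-out = beta-arrestin recruitment to APJ as agonist activity, luminescent signal | control set = negative DMSO alone, positive Apelin-13 at 10 nM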
m5-HT2A agonist = mouse HTR2A agonism via beta-arrestin recruitment | CHO-K1 mHTR2A beta-arrestin complementation, luminescence; percent of 30 µM serotonin response | activation, % at 7.6 µM | 360,000 compounds, 0.66% hits | AID 624169;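 active = activation above a run cutoff, the mean activation of all tested compounds plus 3 SD, cut at about 14% in these data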;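 note: 0% = plate median of compound wells and 100% = 30 µM serotonin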
CCR6 antagonist = blocks CCL20-driven beta-arrestin recruitment at human CCR6; P51684; CHO-K1 CCR6 PathHunter beta-arrestin, luminescence, CCL20-stimulated; inhibition, % at 20 µM; 340,000 compounds, 0.49% hits; AID 493098;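 active = compounds whose inhibition of the agonist-driven luminescence signal at 20 µM reaches about 50%, limit read from the data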;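 note: cells stimulated with CCL20 at 14 nM final; plate controls were DMSO with CCL20 for no effect and DMSO without agonist for full effect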
* hit, by the source's call; . = no result shown. A selection: hits, their analogues and other compounds. The true share with any hit is near 2.1%.

SMILES	EBI2 antag	CXCR6 block	APJ antagonist	APJ ag	m5-HT2A agonist	CCR6 antagonist
COc1cc(/C=C/C(=O)c2ccc([N+](=O)[O-])o2)ccc1O	-24	15	-54	2	10	75*
O=C(Nc1cccnc1)c1cc(-c2ccccc2)on1	-7	-13	-9	4	-1	-6
Oc1ccc(/C=N/NC(=S)NC2CC3CCC2C3)cc1 (centres undefined)	49*	9	-1	3	-6	3
CC(C)C[C@@H](CN1C(=O)C(=O)NC[C@@H]1CC(C)C)NC(=O)Cc1ccccc1	0	-5	21	0	9	13
O=C(NC(c1ccc(Cl)cc1)c1cc(Cl)c2cccnc2c1O)c1cccnc1 (centres undefined)	65*	12	.	.	-5	35
O=C(/C=C/c1cccc(Cl)c1)c1nc2ccccc2[nH]1	56*	9	8	0	-7	32
CC1CCCCC1Nc1ncnc2sccc12 (centres undefined)	-3	-10	4	4	0	8
CCC1=C(OC(=O)N(CC)CC)N2C(=O)OC(=NCCOC)[C@]2(Cc2ccccc2)[C@H]2C1=CC[C@H]1C(=O)N(CC)C(=O)[C@H]12	-3	-4	24	-1	2	14
Cn1c(=O)c2c(nc3n2CC(O)CN3c2ccccc2)n(C)c1=O (centres undefined)	-6	3	4	0	3	10
COc1cc(C(=O)NC(=S)Nc2ccc([N+](=O)[O-])cc2)cc(OC)c1OC	2	16	41*	-7	2	33
O=S(=O)(Nc1cc(Sc2cccc3cccnc23)c(O)c2ccccc12)c1ccc(F)cc1	.	.	.	.	.	65*
CCc1n[nH]c(=S)n1/N=C/c1cc(OC)cc([N+](=O)[O-])c1O	-3	40	42*	-6	-5	62*
O=C(/C(=C\c1ccccc1)c1nc2ccccc2[nH]1)c1ccc(Cl)cc1	48*	8	8	4	-5	19
O=C(c1ccco1)N1CCN(Cc2cn[nH]c2-c2cccc3ccccc23)CC1	-8	-1	-13	-7	3	-5
COc1ccc(C(=O)NC(=S)Nc2cc(C)ccn2)cc1[N+](=O)[O-]	4	10	12	-2	5	19
C[C@H]1CN([C@@H](C)CO)S(=O)(=O)c2ccc(C#Cc3ccccn3)cc2O[C@@H]1CN(C)C(=O)C1CC1	3	-4	.	.	-3	.
CCOc1ccc2nc(N3C(=O)CNC3=S)sc2c1	-17	32	13	-4	-11	60*
O=C(c1ccco1)N1CCN(CC(O)COc2ccc3oc4ccccc4c3c2)CC1 (centres undefined)	-23	-2	-9	0	14*	0
Cc1ncsc1CCOC(=O)C12CC3CC(CC(C3)C1)C2	-8	-7	1	-1	16*	-3
CCOC(=O)N1CCN(C(=O)NC2CCCCC2)CC1	-5	0	4	0	5	-11
Cc1ccc(N=C2C(=O)Nc3ccc(C)c(Br)c32)cc1	2	36	5	-9	-6	99*
CN1CCN(C(c2ccc(Cl)cc2)c2cc(Cl)c3cccnc3c2O)CC1 (centres undefined)	14	11	1	-5	-31	63*
Cc1cc(C)n2nc(CC(=O)NNC(=O)c3ccccc3Cl)nc2n1	-7	2	7	0	-3	6
O=C(CCCN1C(=O)C(=Cc2ccc3c(c2)OCO3)SC1=S)Nc1ccc(C(=O)O)c(O)c1	8	6	.	.	-3	.
O=c1c(Br)ccc(Br)cc1Br	8	95*	.	.	3	111*
Cc1ccc(Cc2cnc(N3C(=N)SC(c4ccccc4)C3=O)s2)cc1 (centres undefined)	-13	29	-8	-3	2	62*
Cc1ccc(-n2c(=O)c3ccc(C(=O)NCc4ccco4)cc3n(Cc3ccccc3C#N)c2=O)cc1	14	35	86*	-13	-11	35
